From ChEMBL document CHEMBL3108769, “Development of 1,8-naphthalimides as clathrin inhibitors” (J Med Chem, 2014)
The source made the active and inactive calls. No cut-off for these calls is given here.

Columns and labels:
Clathrin heavy chain 1 [1] = target: T1, Clathrin heavy chain 1 (Homo sapiens, UniProt Q00610); experiment: Inhibition of recombinant GST-tagged clathrin heavy chain (unknown origin) at 100 uM after 1 hr by ELISA
Clathrin heavy chain 1 [2] = target: T1, Clathrin heavy chain 1; experiment: Inhibition of recombinant GST-tagged clathrin heavy chain (unknown origin) after 1 hr by ELISA
U2OS = experiment: Inhibition of clathrin in human U2OS cells assessed as texas red-Tf endocytosis incubated 30 mins prior to texas red-Tf addition measured after 8 mins; assay type: cell-based
Outline: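 U2OS cells preincubated 30 min with inhibitor (1 to 300 μM) or vehicle, then 4 μg/mL Tf-A594 added for 8 min at 37 °C. Uptake quantified by automated imaging and analysis, ~1200 cells per point. IC50 fitted; reported as mean ±95% CI from three wells.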

Ovis aries [3] = species: Ovis aries; details: 300 uM
[4] = Inhibition of phosphotidylserine-stimulated sheep brain dynamin 1 GTPase activity assessed as inhibition of phosphate release from GTP after 30 mins by malachite green reagent method; parameters: species or system Ovis aries
Outline: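 Native dynamin I purified from sheep brain (peripheral membrane fraction, GST-Amph2-SH3-sepharose affinity). Dynamin (20 nM) stimulated by 4 μg/mL sonicated phosphatidylserine with compound for 30 min at 37 °C. Buffer: 5 mM Tris-HCl pH 7.4, 10 mM NaCl, 2 mM Mg2+, 1 μg/mL leupeptin, 0.1 mM PMSF, 0.3 mM GTP. Phosphate release read by malachite green.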

Ovis aries [5] = species: Ovis aries; experiment: Inhibition of phosphotidylserine-stimulated sheep brain dynamin 1 GTPase activity assessed as inhibition of phosphate release from GTP at 100 uM after 30 mins by malachite green reagent method

T1 sequence (Q00610 whole entry): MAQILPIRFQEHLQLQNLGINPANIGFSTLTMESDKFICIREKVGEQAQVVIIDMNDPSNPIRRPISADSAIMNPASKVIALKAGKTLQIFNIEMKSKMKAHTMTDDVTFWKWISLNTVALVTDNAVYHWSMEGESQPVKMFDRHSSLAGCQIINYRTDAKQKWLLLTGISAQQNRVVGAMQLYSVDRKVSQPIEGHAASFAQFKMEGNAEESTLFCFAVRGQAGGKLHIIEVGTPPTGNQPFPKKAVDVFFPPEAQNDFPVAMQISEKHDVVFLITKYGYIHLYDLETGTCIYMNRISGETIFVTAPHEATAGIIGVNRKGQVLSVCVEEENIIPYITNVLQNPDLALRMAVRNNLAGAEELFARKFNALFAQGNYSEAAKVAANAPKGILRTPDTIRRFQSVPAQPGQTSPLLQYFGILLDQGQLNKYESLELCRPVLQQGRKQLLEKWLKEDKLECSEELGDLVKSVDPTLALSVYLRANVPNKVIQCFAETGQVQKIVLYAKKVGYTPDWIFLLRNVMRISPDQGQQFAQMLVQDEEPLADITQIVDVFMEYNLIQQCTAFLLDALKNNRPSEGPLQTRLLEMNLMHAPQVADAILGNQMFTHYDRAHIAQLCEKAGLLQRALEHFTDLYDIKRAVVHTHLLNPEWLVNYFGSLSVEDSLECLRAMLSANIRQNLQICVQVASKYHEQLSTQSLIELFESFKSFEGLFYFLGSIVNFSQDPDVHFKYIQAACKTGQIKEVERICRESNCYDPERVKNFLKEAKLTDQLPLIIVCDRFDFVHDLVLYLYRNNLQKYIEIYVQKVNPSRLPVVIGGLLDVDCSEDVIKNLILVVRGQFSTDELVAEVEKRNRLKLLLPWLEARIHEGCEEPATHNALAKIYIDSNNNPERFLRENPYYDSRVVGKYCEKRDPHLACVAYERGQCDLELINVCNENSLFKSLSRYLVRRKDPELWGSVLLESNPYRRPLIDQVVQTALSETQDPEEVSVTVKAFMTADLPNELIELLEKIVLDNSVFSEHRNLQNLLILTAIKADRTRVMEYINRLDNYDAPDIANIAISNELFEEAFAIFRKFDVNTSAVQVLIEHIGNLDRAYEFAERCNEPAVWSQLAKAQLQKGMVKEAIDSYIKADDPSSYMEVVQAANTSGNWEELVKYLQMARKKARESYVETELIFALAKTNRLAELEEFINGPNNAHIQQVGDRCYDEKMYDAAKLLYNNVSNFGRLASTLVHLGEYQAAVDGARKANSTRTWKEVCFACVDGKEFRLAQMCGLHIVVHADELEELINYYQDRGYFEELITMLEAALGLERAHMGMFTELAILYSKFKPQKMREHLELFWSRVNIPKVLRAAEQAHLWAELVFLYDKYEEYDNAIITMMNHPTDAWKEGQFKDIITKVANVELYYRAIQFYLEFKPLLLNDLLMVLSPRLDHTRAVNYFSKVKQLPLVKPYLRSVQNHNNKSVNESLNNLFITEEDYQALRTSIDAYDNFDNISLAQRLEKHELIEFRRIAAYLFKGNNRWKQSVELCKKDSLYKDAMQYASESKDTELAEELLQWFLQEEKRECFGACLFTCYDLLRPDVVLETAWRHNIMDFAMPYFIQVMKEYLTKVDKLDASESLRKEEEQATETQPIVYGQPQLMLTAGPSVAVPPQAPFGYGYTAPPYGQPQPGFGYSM

SMILES | inhibition (Clathrin heavy chain 1 [1]) | inhibition (U2OS) | other results
Nc1ccc(CN2C(=O)c3cccc4cccc(c34)C2=O)cc1 | inactive |  | 
CCCN1C(=O)c2cccc3c(N)c(S(=O)(=O)O)cc(c23)C1=O |  |  | IC50 (Clathrin heavy chain 1 [2]): 120 µM
Nc1ccc(CN2C(=O)c3cccc4cc(N)cc(c34)C2=O)cc1 | inactive |  | 
Nc1ccc(CN2C(=O)c3cccc4c(N)ccc(c34)C2=O)cc1 | inactive |  | 
Nc1ccc(CN2C(=O)c3cccc4cc([N+](=O)[O-])cc(c34)C2=O)cc1 | inactive |  | 
CN(C)c1ccc(CN2C(=O)c3cccc4cc(S(=O)(=O)O)cc(c34)C2=O)cc1 |  | inactive | inhibition (Ovis aries [3]): inactive
Nc1ccc(CN2C(=O)c3cccc4cc(Br)cc(c34)C2=O)cc1 | inactive |  | 
COc1cc2c3c(cccc3c1)C(=O)N(Cc1ccc(N)cc1)C2=O | inactive |  | 
O=C(O)c1ccc(CN2C(=O)c3cccc4cc(S(=O)(=O)O)cc(c34)C2=O)cc1 |  | inactive | IC50 [4]: 185 µM
Nc1ccc(CN2C(=O)c3cccc4c(Br)ccc(c34)C2=O)cc1 | inactive |  | 
O=C1c2cccc3cc(S(=O)(=O)O)cc(c23)C(=O)N1Cc1ccc(O)cc1 |  | inactive | inhibition (Ovis aries [3]): inactive
Nc1ccccc1CN1C(=O)c2cccc3cc(S(=O)(=O)O)cc(c23)C1=O |  | inactive | IC50 [4]: 108 µM
COc1ccc(CN2C(=O)c3cccc4cc(S(=O)(=O)O)cc(c34)C2=O)cc1 |  | inactive | inhibition (Ovis aries [3]): inactive
O=C1c2cccc3cc(S(=O)(=O)O)cc(c23)C(=O)N1Cc1ccc(Cl)cc1 |  | inactive | IC50 [4]: 111 µM
Nc1ccc(CN2C(=O)c3cc([N+](=O)[O-])cc4cc([N+](=O)[O-])cc(c34)C2=O)cc1 | inactive |  | 
O=C1c2cccc3cc(S(=O)(=O)O)cc(c23)C(=O)N1Cc1ccc(Br)cc1 |  | inactive | inhibition (Ovis aries [3]): inactive
O=C1c2cccc3cc(S(=O)(=O)O)cc(c23)C(=O)N1Cc1ccccc1 |  | inactive | inhibition (Ovis aries [3]): inactive
Nc1ccc(N2C(=O)c3cccc4cc(S(=O)(=O)O)cc(c34)C2=O)cc1 | inactive | inactive | inhibition (Ovis aries [5]): inactive
Nc1ccc(CN2C(=O)c3cccc4c(S(=O)(=O)O)ccc(c34)C2=O)cc1 | inactive |  | 
O=C1c2cccc3cc(S(=O)(=O)O)cc(c23)C(=O)N1Cc1ccc([N+](=O)[O-])cc1 | inactive | inactive | IC50 [4]: 49 µM
Nc1ccc(CN2C(=O)c3cccc4c([N+](=O)[O-])ccc(c34)C2=O)cc1 | inactive |  | 
Nc1ccc(CN2C(=O)c3cccc4cc(O)cc(c34)C2=O)cc1 | inactive |  | 
O=C1c2cccc3cc(S(=O)(=O)O)cc(c23)C(=O)N1Cc1ccc(F)cc1 |  | inactive | IC50 [4]: 306 µM
Nc1ccc(CN2C(=O)c3cccc4c(Cl)ccc(c34)C2=O)cc1 | inactive |  | 
Nc1ccc(CN2C(=O)c3cccc4cc(S(=O)(=O)O)cc(c34)C2=O)cc1 |  | inactive | inhibition (Ovis aries [5]): inactive
Cc1ccc(CN2C(=O)c3cccc4cc(S(=O)(=O)O)cc(c34)C2=O)cc1 |  | inactive | inhibition (Ovis aries [3]): inactive
Nc1cccc(CN2C(=O)c3cccc4cc(S(=O)(=O)O)cc(c34)C2=O)c1 |  | inactive | IC50 [4]: 264 µM
